The source made the active and inactive calls. The calls are words filed in the database; no cut-off is given here.
Key:
[1] = Antiplatelet activity against collagen EPI-induced human platelet aggregation assessed as closure time at 1.25 x 10^-4M; assay type: functional
Method in brief: (§1)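 Compound solution added to citrated human whole blood (125 µL into 1875 µL) to the final concentration stated, then run on a PFA-100 in collagen/ADP and collagen/epinephrine cartridges. Closure time is the time until platelets occlude the membrane aperture, in seconds. Mean ± SEM of three independent experiments.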

[2] = molecular target: Coagulation factor X (Homo sapiens) (UniProt P00742); assay: Inhibition of human factor 10a assessed as 125 x 10^-6M chromogenic TH substrate hydrolysis at 2 x 10^-3M
Sequence of Coagulation factor X (Homo sapiens) (P00742 41-179 limits assumed): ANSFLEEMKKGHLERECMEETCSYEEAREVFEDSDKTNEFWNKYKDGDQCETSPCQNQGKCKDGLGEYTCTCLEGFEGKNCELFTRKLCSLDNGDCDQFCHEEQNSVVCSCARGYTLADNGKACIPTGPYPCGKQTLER
Sequence of Coagulation factor X (Homo sapiens) (P00742 235-488 limits assumed): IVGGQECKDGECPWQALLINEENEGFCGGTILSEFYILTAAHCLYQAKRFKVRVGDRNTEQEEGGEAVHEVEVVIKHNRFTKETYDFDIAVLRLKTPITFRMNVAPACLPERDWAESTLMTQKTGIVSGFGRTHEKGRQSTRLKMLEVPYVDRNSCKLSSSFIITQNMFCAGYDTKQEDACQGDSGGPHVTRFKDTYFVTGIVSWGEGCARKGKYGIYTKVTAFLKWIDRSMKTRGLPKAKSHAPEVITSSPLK
Method in brief: (§2)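 Direct FXa test, with buffer in place of ATIII: compound in water in 50 mM Tris/HCl pH 8.3, 227 mM NaCl, 0.1% BSA, 10 min at 37 °C. Human FXa (0.5 U/mL final) added for 10 min, then CBS 31.39 (25 or 125 × 10^-6 M). Read at 405 nm every 12 s for 20 min. Percent inhibition from initial slope against water control, Michaelis-Menten fit.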

[3] = molecular target: Coagulation factor X (Homo sapiens) (UniProt P00742); assay: Inhibition of human factor 10a assessed as 25 x 10^-6M chromogenic TH substrate hydrolysis at 1 x 10^-3M; method in brief: as §2
[4] = molecular target: Coagulation factor X (Homo sapiens) (UniProt P00742); assay: Inhibition of human factor 10a assessed as 125 x 10^-6M chromogenic TH substrate hydrolysis at 0.5 x 10^-3M; method in brief: as §2
[5] = molecular target: T1, Coagulation factor X/antithrombin III (Homo sapiens) (UniProt P01008+P00742); assay: Inhibition of human antithrombin 3/factor 10a assessed as 25 x 10^-6M CBS31.39 substrate hydrolysis at 0.5 x 10^-3M; assay type: protein-complex assay
[6] = molecular target: T1, Coagulation factor X/antithrombin III (Homo sapiens); assay: Inhibition of human antithrombin 3/factor 10a assessed as 25 x 10^-6M CBS31.39 substrate hydrolysis at 2 x 10^-3M; assay type: protein-complex assay
[7] = molecular target: T1, Coagulation factor X/antithrombin III (Homo sapiens); assay: Inhibition of human antithrombin 3/factor 10a assessed as 125 x 10^-6M CBS31.39 substrate hydrolysis at 2 x 10^-3M; assay type: protein-complex assay
[8] = molecular target: T1, Coagulation factor X/antithrombin III (Homo sapiens); assay: Inhibition of human antithrombin 3/factor 10a assessed as 125 x 10^-6M CBS31.39 substrate hydrolysis at 1 x 10^-3M; assay type: protein-complex assay
[9] = molecular target: Coagulation factor X (Homo sapiens) (UniProt P00742); assay: Inhibition of human factor 10a assessed as 125 x 10^-6M chromogenic TH substrate hydrolysis at 1 x 10^-3M; method in brief: as §2
[10] = Antiplatelet activity against collagen ADP-induced human platelet aggregation assessed as closure time at 1.25 x 10^-4M; assay type: functional; method in brief: as §1
[11] = molecular target: Coagulation factor X (Homo sapiens) (UniProt P00742); assay: Inhibition of human factor 10a assessed as 25 x 10^-6M chromogenic TH substrate hydrolysis at 2 x 10^-3M; method in brief: as §2
[12] = Anticoagulant activity in human plasma assessed as concentration required to double prothrombin time; assay type: functional
Method in brief: (§3)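 Citrated pooled normal human plasma mixed 1:1 with compound in water (final 5 × 10-3 to 0.05 × 10^-3 M) and held 2 min at 37 °C. APTT: reagent added, 6 min at 37 °C, then 25 mmol/L CaCl2. PT: prewarmed PT reagent. TT: prewarmed thrombin (100 U/mL). Clotting read on a coagulometer, duplicate, three days (n = 6). Doubling concentration taken from linear regression of each concentration-response curve.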

Blood [13] = assay: Anticoagulant activity in human whole blood assessed as alpha angle at 1.25 x 10^-4M by thromboelastography in presence of intrinsic activators; assay type: functional
Method in brief: (§4)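 Citrated whole blood from healthy donors (1:9 citrate), run within 5 h on a ROTEM analyzer. Compound in saline diluted 1:16 into blood to the final concentration stated; saline control. Intrinsic (InTEM) or extrinsic (ExTEM) activator added. Clot monitored at 37 °C in an oscillating cup-and-pin system for up to 60 min, giving R, K, angle and MA.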

[14] = Stability of the compound in human plasma assessed as compound remaining after 3 hrs; assay type: ADME, cell-free; conditions: read-out: Activity
Method in brief: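 Compound at 25 µM final in human plasma diluted 1:1 with PBS pH 7.4, shaken at 37 °C for 180 min. Time-zero and 180-min samples quenched with TBA buffer and cold acetonitrile, then centrifuged. Supernatant dried, redissolved and analysed by HPLC. Three independent samples per time point.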

[15] = molecular target: Prothrombin (Homo sapiens) (UniProt P00734); assay: Inhibition of human thrombin
Method in brief: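 Direct thrombin assay without ATIII: compound in water in 50 mM Tris/HCl pH 8.3, 227 mM NaCl, 0.1% BSA, 10 min at 37 °C. Human thrombin (0.06 U/mL final) added for 10 min, then Chromozym TH (178 × 10^-6 M). Read at 405 nm every 12 s for 20 min. Percent inhibition from initial slope against water control. Duplicates on ≥3 days.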

Blood [16] = assay: Anticoagulant activity in human whole blood assessed as clotting formation time at 1.25 x 10^-4M by thromboelastography in presence of intrinsic activators; assay type: functional; method in brief: as §4
[17] = molecular target: T1, Coagulation factor X/antithrombin III (Homo sapiens); assay: Inhibition of human antithrombin 3/factor 10a assessed as 125 x 10^-6M CBS31.39 substrate hydrolysis at 0.5 x 10^-3M; assay type: protein-complex assay
Blood [18] = assay: Anticoagulant activity in human whole blood assessed as alpha angle at 1.25 x 10^-4M by thromboelastography in presence of extrinsic activators; assay type: functional; method in brief: as §4
Blood [19] = assay: Anticoagulant activity in human whole blood assessed as maximum amplitude at 1.25 x 10^-4M by thromboelastography in presence of intrinsic activators; assay type: functional; method in brief: as §4
[20] = molecular target: T1, Coagulation factor X/antithrombin III (Homo sapiens); assay: Inhibition of human antithrombin 3/factor 10a assessed as 25 x 10^-6M CBS31.39 substrate hydrolysis at 1 x 10^-3M; assay type: protein-complex assay
[21] = Anticoagulant activity in human plasma assessed as concentration required to double thrombin time; assay type: functional; method in brief: as §3
Blood [22] = assay: Anticoagulant activity in human whole blood assessed as clotting time at 1.25 x 10^-4M by thromboelastography in presence of extrinsic activators; assay type: functional; method in brief: as §4
[23] = Anticoagulant activity in human plasma assessed as concentration required to double activated partial prothrombin time; assay type: functional; method in brief: as §3
Blood [24] = assay: Anticoagulant activity in human whole blood assessed as maximum amplitude at 1.25 x 10^-4M by thromboelastography in presence of extrinsic activators; assay type: functional; method in brief: as §4
[25] = molecular target: Coagulation factor X (Homo sapiens) (UniProt P00742); assay: Inhibition of human factor 10a assessed as 25 x 10^-6M chromogenic TH substrate hydrolysis at 0.5 x 10^-3M; method in brief: as §2
Mus musculus [26] = assay: Hepatotoxicity in mouse liver assessed as change in plasma GOT/GPT level at 150 umol/kg, ip; assay type: toxicity, organism-based; conditions: in vivo
Method in brief: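 Male CD1 mice (30-35 g), compound in saline ip at 150 µmol/kg. Portal vein citrated blood taken at 30, 60 and 120 min. GOT and GPT (U/L) measured in platelet-poor plasma on an automated chemistry analyzer. Four independent experiments, mean ± SEM.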

Mus musculus [27] = assay: Anticoagulant activity in mouse assessed as increase in activated partial prothrombin time at 150 umol/kg, ip relative to control; assay type: functional
Method in brief: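 Adult male CD1 mice (30-35 g) given compound in saline ip at 150 µmol/kg, fasted on the day. Citrated portal vein blood taken at 30, 60 and 120 min. APTT measured in platelet-poor plasma. Expressed as ratio to saline-treated mice, mean ± SEM of three experiments.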

Blood [28] = assay: Anticoagulant activity in human whole blood assessed as clotting time at 1.25 x 10^-4M by thromboelastography in presence of intrinsic activators; assay type: functional; method in brief: as §4
Blood [29] = assay: Anticoagulant activity in human whole blood assessed as clotting formation time at 1.25 x 10^-4M by thromboelastography in presence of extrinsic activators; assay type: functional; method in brief: as §4

`C[C@H]1O[C@@H](OC[C@@H]2O[C@H](Oc3c(-c4ccc(OS(=O)(=O)O)c(OS(=O)(=O)O)c4)oc4cc(OS(=O)(=O)O)cc(OS(=O)(=O)O)c4c3=O)[C@@H](OS(=O)(=O)O)[C@H](OS(=O)(=O)O)[C@H]2OS(=O)(=O)O)[C@@H](OS(=O)(=O)O)[C@@H](OS(=O)(=O)O)[C@@H]1OS(=O)(=O)O` showed a Time [1] of 244 s, an inhibition [2] of 42.7% and an inhibition [3] of 30.9%. For the same compound, the inhibition [4] was 22.4%, the inhibition [5] was 29.3% and the inhibition [6] was 31.4%. It also gave an inhibition [7] of 33.1%, an inhibition [8] of 20.7% and an inhibition [9] of 32%. For the same compound, the Time [10] was 189 s, the inhibition [11] was 40% and the 2PT [12] was 649 µM. For the same compound, the Activity (Blood [13]) was 61 degree, the remaining at 3 h [14] was 95% and the inhibition [15] was “inactive”. The Time (Blood [16]) was 176 s, the inhibition [17] was “inactive” and the Activity (Blood [18]) was 51 degree. For the same compound, the Activity (Blood [19]) was 48 mm, the inhibition [20] was 30.5% and the Activity [21] was 877 µM. For the same compound, the Time (Blood [22]) was 120 s, the 2aPTT [23] was 66 µM and the Activity (Blood [24]) was 46 mm. The inhibition [25] was “inactive”, the Activity (Mus musculus [26]) was “Non-toxic” and the “fold change (FC)” value (Mus musculus [27]) was 1.5. For the same compound, the Time (Blood [28]) was 261 s and the Time (Blood [29]) was 257 s.
